Source: ChEMBL document CHEMBL3785023, “Development and Pharmacological Characterization of Selective Blockers of 2-Arachidonoyl Glycerol Degradation with Efficacy in Rodent Models of Multiple Sclerosis and Pain” (J Med Chem, 2016)

Columns and labels:
[1] = molecular target: T1, Monoglyceride lipase (Homo sapiens, UniProt Q99685); assay: Inhibition of recombinant C-terminal His6-tagged human MAGL expressed in Escherichia coli using 2-arachidonoyl-[3H]-glycerol as substrate incubated for 20 mins by scintillation counting method
T1 sequence (Q99685 whole entry): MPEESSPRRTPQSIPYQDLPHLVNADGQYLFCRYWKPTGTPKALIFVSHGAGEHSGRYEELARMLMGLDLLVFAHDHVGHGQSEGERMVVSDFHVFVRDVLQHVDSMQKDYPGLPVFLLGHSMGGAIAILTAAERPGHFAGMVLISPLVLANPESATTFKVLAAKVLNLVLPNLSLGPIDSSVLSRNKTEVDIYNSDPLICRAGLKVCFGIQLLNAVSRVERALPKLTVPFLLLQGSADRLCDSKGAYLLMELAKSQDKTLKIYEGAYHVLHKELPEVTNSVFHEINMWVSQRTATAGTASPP

[2] = molecular target: T1, Monoglyceride lipase; assay: Inhibition of recombinant C-terminal His6-tagged human MAGL expressed in Escherichia coli using 2-arachidonoyl-[3H]-glycerol as substrate preincubated for 10 mins followed by substrate addition measured after 20 mins by scintillation counting method
In short: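 Human recombinant MGL (10,000xg cytosolic fraction, 0.05 µg/sample) is pre-incubated with compound for 10 min. It is then incubated 20 min at 37 °C in 50 mM Tris-HCl pH 7.0 with 2-arachidonoyl-[3H]-glycerol diluted with unlabelled 2-AG. The mix is extracted with 2 vol CHCl3/MeOH 1:1, and [3H]-glycerol in the aqueous phase is counted by scintillation. Values are means of three experiments.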

[3] = molecular target: T2, Fatty-acid amide hydrolase 1 (Homo sapiens, UniProt O00519); assay: Inhibition of recombinant C-terminal His-tagged human FAAH expressed in sf21 cells using N-arachidonoyl-[14C]-ethanolamine as substrate assessed as reduction in [14C]ethanolamine production incubated for 30 mins by scintillation counting method
T2 sequence (O00519 whole entry): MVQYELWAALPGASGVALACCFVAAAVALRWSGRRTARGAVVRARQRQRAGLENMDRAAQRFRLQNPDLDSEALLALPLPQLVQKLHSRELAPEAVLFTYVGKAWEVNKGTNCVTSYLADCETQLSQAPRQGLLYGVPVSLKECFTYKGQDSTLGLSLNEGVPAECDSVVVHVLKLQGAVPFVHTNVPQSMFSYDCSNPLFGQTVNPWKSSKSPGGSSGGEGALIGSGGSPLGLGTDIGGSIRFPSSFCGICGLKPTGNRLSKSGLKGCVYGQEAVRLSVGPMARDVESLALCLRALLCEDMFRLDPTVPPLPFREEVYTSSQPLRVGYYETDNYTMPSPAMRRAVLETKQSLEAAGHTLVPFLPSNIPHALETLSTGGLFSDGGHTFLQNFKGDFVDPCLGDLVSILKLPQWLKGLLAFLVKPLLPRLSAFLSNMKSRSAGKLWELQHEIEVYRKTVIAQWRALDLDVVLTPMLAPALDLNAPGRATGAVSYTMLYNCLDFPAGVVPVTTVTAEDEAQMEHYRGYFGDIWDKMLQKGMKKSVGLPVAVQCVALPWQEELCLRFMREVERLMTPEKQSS
In short: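 Human recombinant FAAH (2 µg/sample) incubated in 50 mM Tris-HCl, pH 9.5, 37 °C, 30 min with N-arachidonoyl-[14C]-ethanolamine diluted with unlabelled AEA. [14C]-ethanolamine released was quantified by scintillation counting of the aqueous phase after extraction with 2 volumes CHCl3/MeOH 1:1. Values are means of three experiments.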

[4] = Selectivity ratio of IC50 for human recombinant C-terminal His-tagged FAAH expressed in sf21 cells to IC50 for recombinant C-terminal His6-tagged human MAGL expressed in Escherichia coli
In short: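 Ratio of IC50 values from two radiometric assays, each read by scintillation counting of the aqueous phase after CHCl3/MeOH 1:1 extraction. MGL assay: 10,000xg cytosolic fraction of human recombinant MGL (0.05 µg/sample), 50 mM Tris-HCl pH 7.0, 37 °C, 20 min, 2-arachidonoyl-[3H]-glycerol. FAAH assay: human recombinant FAAH (2 µg/sample), pH 9.5, 37 °C, 30 min, [14C]-anandamide. Means of three experiments.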

[5] = molecular target: T3, Fatty-acid amide hydrolase 1 (Mus musculus, UniProt O08914); assay: Inhibition of FAAH in mouse brain membrane using [13C]oleamide as substrate by LC-MS analysis; type: cell membranes
T3 sequence (O08914 whole entry): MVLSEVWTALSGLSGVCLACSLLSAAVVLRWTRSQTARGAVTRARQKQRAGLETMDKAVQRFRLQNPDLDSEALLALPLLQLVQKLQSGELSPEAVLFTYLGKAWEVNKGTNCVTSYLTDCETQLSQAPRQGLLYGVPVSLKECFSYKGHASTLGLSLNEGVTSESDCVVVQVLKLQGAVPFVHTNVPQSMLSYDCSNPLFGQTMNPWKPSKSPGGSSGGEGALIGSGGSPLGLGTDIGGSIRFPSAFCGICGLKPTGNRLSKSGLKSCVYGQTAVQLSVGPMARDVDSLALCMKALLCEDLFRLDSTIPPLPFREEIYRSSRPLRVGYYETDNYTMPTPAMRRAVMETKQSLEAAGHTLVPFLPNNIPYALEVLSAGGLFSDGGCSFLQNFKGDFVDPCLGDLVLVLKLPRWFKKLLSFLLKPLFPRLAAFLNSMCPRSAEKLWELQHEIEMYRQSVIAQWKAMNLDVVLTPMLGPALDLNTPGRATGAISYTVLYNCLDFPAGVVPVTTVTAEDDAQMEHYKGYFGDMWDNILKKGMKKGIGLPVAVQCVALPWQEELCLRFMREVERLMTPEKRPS

[6] = molecular target: T4, Fatty-acid amide hydrolase 1 (Rattus norvegicus, UniProt P97612); assay: Inhibition of FAAH in rat brain membranes using N-arachidonoyl-[14C]-ethanolamine as substrate assessed as reduction in [14C]ethanolamine production incubated for 30 mins by scintillation counting method; type: cell membranes, Membrane
T4 sequence (P97612 whole entry): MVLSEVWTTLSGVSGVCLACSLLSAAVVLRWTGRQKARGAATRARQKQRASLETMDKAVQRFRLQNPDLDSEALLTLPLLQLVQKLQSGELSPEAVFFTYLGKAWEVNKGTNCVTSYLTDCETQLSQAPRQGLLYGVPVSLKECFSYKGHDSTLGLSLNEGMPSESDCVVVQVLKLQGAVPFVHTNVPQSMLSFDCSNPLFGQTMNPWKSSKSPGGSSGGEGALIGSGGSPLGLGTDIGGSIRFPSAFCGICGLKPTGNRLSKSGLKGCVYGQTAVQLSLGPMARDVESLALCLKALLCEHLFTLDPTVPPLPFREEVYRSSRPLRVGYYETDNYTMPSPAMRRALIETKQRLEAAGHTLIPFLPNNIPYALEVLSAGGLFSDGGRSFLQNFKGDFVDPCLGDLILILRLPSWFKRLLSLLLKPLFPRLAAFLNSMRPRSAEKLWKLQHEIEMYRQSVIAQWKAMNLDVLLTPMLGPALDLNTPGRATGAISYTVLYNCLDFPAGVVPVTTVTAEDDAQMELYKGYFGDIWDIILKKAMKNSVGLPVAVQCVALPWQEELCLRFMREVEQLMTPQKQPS
In short: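 10,000×g membrane fraction of rat brain (70 µg per sample) incubated in 50 mM Tris-HCl pH 9.5 at 37 °C for 30 min with N-arachidonoyl-[14C]-ethanolamine diluted with AEA. Released [14C]-ethanolamine measured by scintillation counting of the aqueous phase after CHCl3/MeOH 1:1 extraction. Means of three experiments.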

Question: With `O=C1[C@H](c2ccc(F)cc2)[C@@H](c2ccc3c(c2)OCO3)N1C1CCN(C(=O)n2cncn2)CC1` [listing 1 of 2 here] as the compound, how does the IC50 [1] read?
Answer: 0.0046 µM

Question: And the IC50 [2]?
Answer: 0.104 µM

Question: And the IC50 [3]?
Answer: 4.05 µM

Question: For `O=C(N1CCCCC1)n1cncn1`, which IC50 [1] is on record?
Answer: > 10 µM

Question: With `O=C1[C@@H](c2ccc(F)cc2)[C@H](c2ccc3c(c2)OCO3)N1C1CCN(C(=O)n2cncn2)CC1` as the compound, how does the IC50 [1] read?
Answer: 0.0312 µM

Question: What about the IC50 [2] of the same compound?
Answer: 0.728 µM

Question: What about the IC50 [3] of the same compound?
Answer: 7.74 µM

Question: And the Ratio IC50 [4]?
Answer: 248

Question: Which IC50 [5] does the source give for `O=C(Oc1ccc([N+](=O)[O-])cc1)N1CCC(C(O)(c2ccc3c(c2)OCO3)c2ccc3c(c2)OCO3)CC1` here?
Answer: > 10 µM

Question: For `O=C1[C@H](c2ccc(F)cc2)[C@@H](c2ccc3c(c2)OCO3)N1C1CCN(C(=O)n2cncn2)CC1` [listing 2 of 2 here], which Ratio IC50 [4] is on record?
Answer: 880

Question: For `O=C1[C@H](c2ccc(F)cc2)[C@@H](c2ccc3c(c2)OCO3)N1C1CCN(Cc2ccccc2)CC1` (racemic), which IC50 [1] is on record?
Answer: > 10 µM

Question: Which IC50 [6] does the source give for `COc1ccc([C@H]2C(=O)N(C3CCN(C(=O)n4cncn4)CC3)[C@@H]2c2ccc(OC)cc2)cc1` (racemic) here?
Answer: 3.68 µM

Question: Which results are given for `O=C(Oc1ccc([N+](=O)[O-])cc1)N1CCC(N2C(=O)[C@H](c3ccc(F)cc3)[C@H]2c2ccc3c(c2)OCO3)CC1` (racemic)?
Answer: IC50 [1]: 0.00141 µM; IC50 [3]: > 10 µM; Ratio IC50 [4]: > 7

Question: With `COc1ccc([C@H]2C(=O)N(C3CCN(C(=O)n4cncn4)CC3)[C@@H]2c2ccc(OC)c(OC)c2)cc1OC` (racemic) as the compound, how does the IC50 [6] read?
Answer: > 10 µM

Question: For `O=C1[C@H](c2ccc(F)cc2)[C@@H](c2ccc3c(c2)OCO3)N1C1CCN(C(=O)n2ccnc2)CC1` (racemic), which IC50 [1] is on record?
Answer: > 10 µM

Question: Which IC50 [6] does the source give for `COc1ccc([C@H]2C(=O)N(C3CCN(C(=O)n4cncn4)CC3)[C@@H]2c2ccc(OC)c(OC)c2)cc1` (racemic) here?
Answer: 0.725 µM

Question: Which IC50 [6] does the source give for `COc1ccc([C@H]2C(=O)N(C3CCN(C(=O)n4cncn4)CC3)[C@@H]2c2ccc3c(c2)OCO3)cc1` (racemic) here?
Answer: 2.59 µM

Question: Which IC50 [1] does the source give for `O=C1[C@H](c2ccc(F)cc2)[C@@H](c2ccc3c(c2)OCO3)N1C1CCNCC1` (racemic) here?
Answer: > 10 µM

Question: Which IC50 [6] does the source give for `O=C(OC(C(F)(F)F)C(F)(F)F)N1CCC(N2C(=O)[C@H](c3ccc(F)cc3)[C@H]2c2ccc3c(c2)OCO3)CC1` (racemic) here?
Answer: > 50 µM
